Assay results: ChEMBL document CHEMBL1177854, “Synthesis of bile acid derivatives and in vitro cytotoxic activity with pro-apoptotic process on multiple myeloma (KMS-11), glioblastoma multiforme (GBM), and colonic carcinoma (HCT-116) human cell lines” (Eur J Med Chem, 2010)
The source made the active and inactive calls. The rule behind the calls is not given here.

Key:
HCT-116 [1] = test: Cytotoxicity against human HCT116 cells after 24 hrs by neutral red uptake assay; type: functional, cell-based; conditions: HCT-116, 24 h
Method in brief: (§1)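 GBM-12 (brain tumour line), KMS-11 myeloma or HCT-116 colon carcinoma cells exposed to compound for 24 h; viability read by neutral red uptake. IC50 taken from dose-response curves; mean of three experiments ± standard error.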

GBM [2] = test: Cytotoxicity against human GBM cells after 24 hrs by neutral red uptake assay; type: functional, cell-based; method in brief: as §1
[3] = Lipophilicity, log P of the compound; type: physicochemical; conditions: octanol/water
Method in brief: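 Log P calculated in silico with the ALogP program; not measured experimentally.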

[4] = Cytotoxicity against human KMS11 cells after 24 hrs by neutral red uptake assay; type: functional, cell-based; conditions: KMS-11, 24 h; method in brief: as §1
KMS-11 [5] = test: Induction of apoptosis in human KMS11 cells assessed as dead cells at 20 uM after 24 hrs using annexin V stain by FACSCalibur flow cytometry; type: functional
Method in brief: (§2)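 Cells were exposed to compound for 24 h alongside untreated control cultures. They were then labelled with FITC-conjugated annexin V to mark early apoptosis. The percentage of apoptotic cells was read by flow cytometry.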

KMS-11 [6] = test: Induction of apoptosis in human KMS11 cells assessed as DNA fragmentation after 48 hrs; type: functional, cell-based
Method in brief: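 KMS-11 cultures treated for 48 h; culture supernatants run on agarose gel electrophoresis against a 100 bp DNA ladder to detect DNA fragmentation.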

HCT-116 [7] = test: Induction of apoptosis in human HCT116 cells assessed as dead cells at 20 uM after 24 hrs using annexin V stain by FACSCalibur flow cytometry; type: functional; method in brief: as §2
KMS-11 [8] = test: Induction of apoptosis in human KMS11 cells assessed as apoptotic nuclei at 20 uM after 24 hrs by microscopy relative to control; type: functional
KMS-11 [9] = test: Induction of apoptosis in human KMS11 cells assessed as apoptotic nuclei at 10 uM after 24 hrs by microscopy relative to control; type: functional
GBM [10] = test: Induction of apoptosis in human GBM cells assessed as dead cells at 20 uM after 24 hrs using annexin V stain by FACSCalibur flow cytometry; type: functional
KMS-11 [11] = test: Induction of apoptosis in human KMS11 cells assessed as apoptotic nuclei at 40 uM after 24 hrs by microscopy relative to control; type: functional

Row | logP ([3]; read-out: logP) | SMILES | IC50 (HCT-116 [1]) | IC50 (GBM [2]) | IC50 [4] | logP [3] | Activity (KMS-11 [5]) | Activity (KMS-11 [6]) | Activity (HCT-116 [7]) | Activity (KMS-11 [8]) | Activity (KMS-11 [9]) | Activity (GBM [10]) | Activity (KMS-11 [11])
1 | 2.16 | C[C@H](CCC(=O)NN1CCN(C)CC1)[C@H]1CC[C@H]2[C@@H]3[C@H](O)C[C@@H]4C[C@H](O)CC[C@]4(C)[C@H]3C[C@H](O)[C@]12C | > 50 µM | > 50 µM | > 50 µM |  |  |  |  |  |  |  | 
2 | 3.26 | C[C@H](CCC(=O)NN1CCN(C)CC1)[C@H]1CC[C@H]2[C@@H]3[C@@H](O)C[C@@H]4C[C@H](O)CC[C@]4(C)[C@H]3CC[C@]12C | > 50 µM | > 50 µM | > 50 µM |  |  |  |  |  |  |  | 
3 | 3.26 | C[C@H](CCC(=O)NN1CCN(C)CC1)[C@H]1CC[C@H]2[C@@H]3[C@H](O)C[C@@H]4C[C@H](O)CC[C@]4(C)[C@H]3CC[C@]12C | > 50 µM | ≥ 50 µM | ≥ 50 µM |  |  |  |  |  |  |  | 

Continued, compound first:

Row | SMILES | logP ([3]; read-out: logP) | IC50 (HCT-116 [1]) | IC50 (GBM [2]) | IC50 [4] | logP [3] | Activity (KMS-11 [5]) | Activity (KMS-11 [6]) | Activity (HCT-116 [7]) | Activity (KMS-11 [8]) | Activity (KMS-11 [9]) | Activity (GBM [10]) | Activity (KMS-11 [11])
4 | C[C@H](CCC(=O)O)[C@H]1CC[C@H]2[C@@H]3[C@H](O)C[C@@H]4C[C@H](O)CC[C@]4(C)[C@H]3C[C@H](O)[C@]12C [CHOLIC ACID] |  | > 50 µM | > 50 µM | > 50 µM | 2.912 |  |  |  |  |  |  | 
5 | C[C@H](CCC(=O)O)[C@H]1CC[C@H]2[C@@H]3[C@H](O)C[C@@H]4C[C@H](O)CC[C@]4(C)[C@H]3CC[C@]12C [CHENODIOL] |  | > 50 µM | > 50 µM | > 50 µM | 4.014 |  |  |  |  |  |  | 
6 | C[C@H](CCC(=O)N1CCN(C/C=C/c2ccccc2)CC1)[C@H]1CC[C@H]2[C@@H]3[C@H](O)C[C@@H]4C[C@H](O)CC[C@]4(C)[C@H]3C[C@H](O)[C@]12C | 4.71 | > 50 µM | > 50 µM | > 50 µM |  |  |  |  |  |  |  | 
7 | C[C@H](CCC(=O)O)[C@H]1CC[C@H]2[C@@H]3[C@@H](O)C[C@@H]4C[C@H](O)CC[C@]4(C)[C@H]3CC[C@]12C [URSODIOL] |  | > 50 µM | > 50 µM | > 50 µM | 4.014 |  |  |  |  |  |  | 
8 | C[C@H](CCC(=O)N1CCN(C/C=C/c2ccccc2)CC1)[C@H]1CC[C@H]2[C@@H]3[C@H](O)C[C@@H]4C[C@H](O)CC[C@]4(C)[C@H]3CC[C@]12C | 5.81 | 18.5 µM | 16.5 µM | 8.5 µM |  |  |  |  |  |  |  | 
9 | C[C@H](CCC(=O)N1CCN(C/C=C/c2ccccc2)CC1)[C@H]1CC[C@H]2[C@@H]3[C@@H](O)C[C@@H]4C[C@H](O)CC[C@]4(C)[C@H]3CC[C@]12C | 5.81 | 31.4 µM | 24.7 µM | 28.1 µM |  | 96% | Active | 45% | 59% | 84% | 78% | 35%
